# Screens deposited in PubChem by several laboratories.
# Most compounds without a hit are left out; they make up all but 4.1% or so of the library.
# FLuc inhib CS: inhibits firefly luciferase, flagging false hits in luciferase inhibition screens; P08659; ATPLite firefly luciferase biochemical luminescence, 10 min; inhibition, % at 10 µM; hit rate 1.5% among 200,000; AID 1006;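 active = inhibition above about 50% when tested at 10 µM, limit read from the data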
# Target sequence (P08659 whole entry, looked up): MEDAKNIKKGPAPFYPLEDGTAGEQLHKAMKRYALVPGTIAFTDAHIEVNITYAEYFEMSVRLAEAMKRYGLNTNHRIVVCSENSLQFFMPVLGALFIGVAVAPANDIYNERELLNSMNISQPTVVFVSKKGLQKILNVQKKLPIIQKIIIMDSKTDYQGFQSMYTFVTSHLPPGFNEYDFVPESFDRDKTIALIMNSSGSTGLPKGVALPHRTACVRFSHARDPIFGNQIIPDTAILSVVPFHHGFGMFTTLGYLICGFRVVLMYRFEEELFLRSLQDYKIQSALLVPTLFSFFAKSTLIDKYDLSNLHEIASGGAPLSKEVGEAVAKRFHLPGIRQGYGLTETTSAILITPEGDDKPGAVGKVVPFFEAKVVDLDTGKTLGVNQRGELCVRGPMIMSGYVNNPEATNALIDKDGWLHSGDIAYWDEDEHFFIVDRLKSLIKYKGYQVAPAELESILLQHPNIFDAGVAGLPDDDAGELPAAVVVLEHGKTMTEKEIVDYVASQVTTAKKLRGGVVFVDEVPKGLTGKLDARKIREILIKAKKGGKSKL
# NF-kB expr up: NF-kB expression increase, human neuronal cells. NF-kB reporter expression; hits give high values. fold change at 12.5 µM. hit rate 1.6% among 190,000; in the data active = fold change above about 3.3
# STAT1 activator: activators of IFN-gamma induced STAT1 signaling | NIH 3T3 STAT1-luciferase reporter, luminescence; 100% = IFN-gamma alone, no compound | activation (% of control), % at 5.5 µM | hit rate 2.6% among 200,000;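 active = activation above the screen-wide mean activation plus 3 SD, cut at about 130% in these data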
# APP 5'UTR act: APP 5'UTR luciferase reporter activation. AID 1276. SH-SY5Y APP 5'UTR luciferase reporter, luminescence; zero percent = DMSO vehicle wells. hit rate 1% among 190,000. activation, % at 2 µM;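 active = activation above a set limit, based on mean plus 3 SD of controls, cut at about 140% in these data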
# FLuc act counter: firefly luciferase counter-screen for stimulation assays; activation factor at 10 µM; 200,000 tested, under 10 active; ATPlite luciferase biochemical, luminescence, 10 min; 0 = ATP-free wells, 1 = DMSO control; P08659;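 active = luciferase activation factor, scaled between plate controls, of at least 2 with compound at 10 µM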
#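 Material: luciferase plus luciferin reagent, cell-free. Medium: PBS buffer for ATP. Also added: ATP substrate, dispensed from a 10.24 µM working solution in PBS. Doses: test compounds dosed from 2 mM stocks in 100% DMSO. Incubation: 10 min post-reagent at room temperature. Technique: light output (luminescence). Read-out basis: luminescence gain marking luciferase activators.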
# STAT1 act conf: STAT1 activation, confirmation assay; shares compounds with STAT1 activator; NIH 3T3 STAT1-luciferase reporter, IFN-gamma potentiation, luminescence; 100% = IFN-gamma EC80 alone, no compound; activation (% of control), % at 5.7 µM; hit rate 97% among 1,200;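 active = activation above a set limit carried over from the earlier primary STAT1 screen, cut at about 140% in these data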
# NFkB act: counter-screen for STAT1 activators: NF-kappaB activation. shares compounds with STAT1 activator. activation (% of control), % at 5.7 µM. HEK293T NF-kB luciferase reporter, TNF-alpha stimulated, luminescence; 100% = TNF-alpha with vehicle only. hit rate 43% among 1,200;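 active = activation above the mean of solvent-only control wells plus 3 SD, set per campaign, cut at about 130% in these data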;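 also: TNF-alpha given at a submaximal dose yielding about 80% of full reporter signal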
# STAT3 act STAT1c: counter-screen for STAT1 activators: human STAT3 activation | shares compounds with STAT1 activator | U3A cells STAT3-luciferase reporter, IL-6, luminescence; cells lack STAT1; 100 = IL-6 alone, no compound effect | activation (% of control), % at 5.7 µM | hit rate 46% among 1,200;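 active = activation above the solvent-only control well mean plus 3 SD, set per plate batch, cut at about 110% in these data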;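 also: higher means more STAT3 reporter activation so hits are non-selective activators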
# Numbers stand for hits; . = inactive; / = no result given.
SMILES,FLuc inhib CS,NF-kB expr up,STAT1 activator,APP 5'UTR act,FLuc act counter,STAT1 act conf,NFkB act,STAT3 act STAT1c
CCOC(=O)N/C(N)=N/c1nc2ccccc2s1,.,7.03,166.4,199.3,.,210.3,.,.
O=C1/C(=C\c2ccc(Br)o2)Cc2ccccc21,.,.,.,.,.,/,/,/
CC(=O)Nc1ccc(-c2csc(Nc3cccc(C)n3)n2)cc1,.,6.2,160,168,.,184,.,.
Nc1nc(-c2ccc(Cl)cc2)nnc1-c1ccc(Br)cc1,.,3.75,165.4,193.7,.,191.1,143.5,.
COc1ccc2cc(C(N)=O)c(=Nc3ccccc3)oc2c1,.,.,152,137,.,142,.,.
Oc1ccc(-c2csc(Nc3ncccn3)n2)c(O)c1,.,8.1,176,154,.,216,144,.
O=C(/C=C/c1ccc(F)cc1)Nc1nc2ccccc2[nH]1,.,.,154,161,.,189,.,.
O=Cc1ccc(OCc2cccc(C(F)(F)F)c2)cc1O,.,.,.,.,.,/,/,/
O=c1[nH]c2ccccc2nc1/C=C/c1ccccc1,60,.,162,.,.,188,.,121
Cc1cc(C)cc(-n2nnn(C3C/C(=N/NC(N)=S)C4OCC3O4)c2=S)c1 (stereo unspecified),.,.,.,.,.,/,/,/
Cc1ccc(C(=O)/C=C\C(=O)c2ccc(C)cc2)cc1,.,.,.,.,.,/,/,/
Nc1ccc(O)c(-c2nc3ccccc3s2)c1,.,.,.,.,.,/,/,/
Cc1ccc(-c2cc(=O)c3cc(F)ccc3[nH]2)cc1,.,.,.,.,.,/,/,/
CCCCn1nnnc1NCc1cc(Cl)c(OC)c(OC)c1,.,.,.,.,.,/,/,/
Cn1ccsc1=NC(=O)c1ccc(Cl)cc1,.,.,156,.,.,166,.,118
CCN(CC)c1ccc(/C=N/NC(=O)c2ccco2)cc1,78.6,6.3,165.4,.,.,216.9,.,.
N#C/C(=C\c1ccc(N2CCOCC2)cc1)c1ccccc1,.,.,174,208,.,226,143,.
O=C(Nc1ccccc1)c1cnc2n(c1=O)CCS2,.,.,.,.,.,/,/,/
O=C(N/N=C/c1cn(-c2ccccc2)nc1-c1cc2ccccc2o1)c1c[nH]c2ccccc12,.,/,186.6,186.8,.,198.7,134.6,.
COc1ccc(-c2cc(=NC(CC(C)C)C(=O)O)c3cc(C)ccc3o2)cc1 (stereo unspecified),.,4.33,155.7,.,.,143.8,135.7,.
Cc1cc(N2CCN(C)CC2)ccc1NC(=O)c1c2c(nc3ccccc13)CCN(Cc1ccccc1)C2,.,.,166,.,.,.,.,115
CCc1cccc2c(C(=O)COC(=O)c3c(C)noc3C)c[nH]c12,.,.,.,.,.,/,/,/
O=C(CNC(=O)c1ccco1)N/N=C/c1c[nH]c2ccccc12,.,.,.,.,.,/,/,/
CCOC(=O)c1sc(NC(=O)Nc2ccc(F)cc2)nc1C,59,5.3,160,.,.,236,135,112
Nc1ccc2oc(CCc3ccccc3)nc2c1,.,.,161,.,.,177,143,116
SMILES,FLuc inhib CS,NF-kB expr up,STAT1 activator,APP 5'UTR act,FLuc act counter,STAT1 act conf,NFkB act,STAT3 act STAT1c
Nc1nc(-c2ccc3ccccc3c2)cs1,.,6.3,169.0,.,.,195.0,134.3,.
COc1cccc(NC(=O)C(Cc2ccccc2)NC(=O)C2CCC(C)CC2)c1 (stereo unspecified),.,.,.,.,.,/,/,/
CN1CCc2c(C#N)c(N3CCCCC3)nc(NCc3ccccc3)c2C1,.,.,.,.,.,/,/,/
Cc1occc1C(=O)Nc1ccc2ccccc2c1,.,9.3,156,164,.,207,.,152
COc1ccc(/C=N/NC(=O)c2[nH]ncc2Br)c(OC)c1,84.7,.,155.0,.,.,162.3,.,113.9
COc1ccc(NC(=O)Cn2cnc3c(nnn3-c3ccc(C)cc3)c2=O)cc1,.,.,.,.,.,/,/,/
Cc1ccccc1C(=O)O/N=C1\CCS(=O)(=O)c2sccc21,.,5.85,219.9,.,.,224.8,146.2,110.9
CCN1CCN(C(=O)c2cc3cc([N+](=O)[O-])ccc3oc2=O)CC1,.,.,.,.,.,/,/,/
Cc1cccc(-n2c(=S)[nH]c3c(oc4ccccc43)c2=O)c1,.,.,.,.,.,/,/,/
O=c1cc(O)nc(-c2ccccc2)s1,.,.,.,.,.,/,/,/
CC(C)(C)c1ccc(C(=O)NC(=S)Nc2nc3c(s2)CCCC3)cc1,.,.,.,.,.,/,/,/
CC1CCc2c(sc(NC(=O)C3CCCO3)c2C#N)C1 (stereo unspecified),.,4.62,153.5,143.7,.,168.5,134.0,114.5
Oc1csc(Cc2nc(-c3ccc(Br)cc3)cs2)n1,.,.,166.7,.,.,177.0,134.0,123.5
CCOC(=O)CC(=O)Nc1nnc(C(C)C)s1,.,.,152.4,.,.,.,.,.
COc1cc(-c2nnn(CC(=O)N3CCOCC3)n2)cc(OC)c1OC,.,.,.,.,.,/,/,/
O=c1cc(-c2cccc(F)c2)[nH]c2ccccc12,.,.,.,.,.,/,/,/
Cc1nc2cc(NC(=O)N3c4ccccc4CC3C)ccc2n1C (stereo unspecified),86,4,151,/,.,218,.,132
O=C(/C=C\Nc1ccc2c(c1)OCO2)c1ccc(Cl)s1,87.1,.,157.4,164.4,.,199.8,.,.
Oc1ccc(/C(Cc2ccc3ccccc3n2)=N\Nc2ccccc2)c(O)c1,.,.,.,.,.,/,/,/
CNC(=O)NC(=O)CSc1cccc(C(F)(F)F)c1,.,.,.,.,.,/,/,/
C#CCN1C(=O)S/C(=C/c2cc(C)n(CC)c2C)C1=O,.,.,199,.,.,239,134,.
COc1ccc2[nH]c3c(c2c1)CCn1c-3nc2ccccc2c1=O,.,5.45,153.0,183.8,.,297.6,.,.
COc1cc(/C=C(/C#N)c2nc3ccccc3[nH]2)ccc1OC(=O)c1ccco1,.,.,.,.,.,/,/,/
CC1(C)CC(=O)c2cnc(N3CCN(c4ccccc4)CC3)nc2C1,.,.,.,.,.,/,/,/
CN(C)c1ccc(/C=N/NC(=O)c2ccc(Cl)cc2)cc1,.,.,.,.,.,/,/,/
